Hits are enriched below; roughly 1.6% of the tested compounds scored in any of these assays.
S100A4 inh HTS: blocks human S100A4 binding to myosin IIA peptide; S100A4/TAMRA-MyoIIA peptide fluorescence polarization; inhibition, % at 10.7 µM; 0.14% of 360,000 active; AID 652163;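 active = mean inhibition of at least 70% across replicates, with every replicate also reaching that level; inconclusive = mean inhibition reaches 70% but some replicates fall short; inactive = mean inhibition below 70%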
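Test system – S100A4 monomer (human) · Compound – single-point compound testing · Schedule – 5 min incubation before reading · Probe or stimulus – TAMRA-labelled myosin IIA heavy-chain peptide probe, 5 nM · Benchmarks – neutral control DMSO, positive control TFP · Medium – Calcium-containing HEPES buffer, pH 7.2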
RAD54 branch: blocks human RAD54 Holliday junction branch migration; 0.14% of 360,000 active; inhibition, % at 10.4 µM; Q92698; FAM/BHQ fluorescence; AID 602329;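 active = mean normalized replicate activity at least 40 and at least half of replicates scoring 40 or more; inconclusive = only one of the two criteria met; inactive = mean below 40 and under half of replicates reaching 40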;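 also: 0% = median of neutral control wells and 100% = median of positive control wells; inhibitors cause a drop in the FAM fluorescence signal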
SR-BI uptake up: SR-BI HDL lipid transfer activation; 0.096% of 320,000 active; activation, % at 12.5 µM; CHO ldlA[mSR-BI] cells, DiI-HDL uptake fluorescence, 3 h; 100 = double the neutral-control signal; AID 504775;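 active = mean replicate activation of at least 60% and every replicate at or above 60%; inconclusive = mean or all-replicate condition met, but not both; inactive = mean below 60% and not all replicates reaching 60%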;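 also: 0% = median plate neutral-control signal and 100% = twice that signal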
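system = CHO ldlA[mSR-BI] cells, LDL receptor-null, SR-BI overexpressing | medium = Ham's F12 with 0.5% BSA, HEPES 25 mM, pH 7.4 | probe or stimulus = DiI-HDL 10 µg/mL | compound dosing = single-point compound dose | incubation = compound exposure 3 h, 37 °C | technique = DiI fluorescence, bottom read | read-out = cell-associated DiI fluorescence as measure of HDL uptake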
SR-BI HDL uptake: inhibitors of mouse SR-BI mediated HDL lipid uptake; Q61009; ldlA[mSR-BI] CHO cells, DiI-HDL uptake fluorescence, 3 h; inhibition, % at 12.5 µM; 0.96% of 320,000 active;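 active = mean replicate inhibition of at least 70% and a set share of replicates each scoring 70 or more; inconclusive = meets just one of the two criteria; inactive = fails both criteria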;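 also: 0% = median of neutral control wells and 100% = median of positive control wells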
PvdQ acylase: P. aeruginosa PvdQ acylase inhibition. AID 488965. inhibition, % at 10 µM. purified PvdQ acylase, fluorescence plate reader. 0.063% of 340,000 active; in the data active = inhibition above about 30%, passing the limit was not always enough; inconclusive = no clear call, values can overlap the other calls;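 also: 0% = vehicle neutral wells and 100% = reference inhibitor wells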
dFosB act: mouse delta FosB homodimer activation | activation, % at 25 µM | AID 493131 | P13346 | 0.99% of 340,000 active | purified delta FosB, TAMRA-CDK5 oligo fluorescence polarization; percent of positive-control signal above neutral wells;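 active = mean activation above about 17%, with every replicate also reaching it, limit read from the data, passing the limit was not always enough; inconclusive = only one of the two conditions met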
An asterisk follows results filed as active.

`CS(=O)(=O)c1ccc(C(=O)Nc2ccc(N3CCCC3)cc2)c(Cl)c1` gave S100A4 inh HTS 10, RAD54 branch 0, SR-BI uptake up 21, SR-BI HDL uptake -21, PvdQ acylase -6 and dFosB act 1.
Screening COc1ccc([N+](=O)[O-])cc1NC(=O)Nc1ccc(OC)c(OC)c1 returned S100A4 inh HTS -3, RAD54 branch 6, SR-BI uptake up -76, SR-BI HDL uptake 76*, PvdQ acylase 6 and dFosB act -14.
Screening C=CCNc1sc(C(=O)c2ccccc2)c(N)c1-c1nc2ccccc2s1 returned RAD54 branch 1, SR-BI uptake up -91, SR-BI HDL uptake 91*, PvdQ acylase 13 and dFosB act -3.
For Cc1cc(C)cc(NC(=O)CC2Oc3ccc(C)cc3NC2=O)c1 (centres undefined) the results were S100A4 inh HTS -9, RAD54 branch 4, SR-BI uptake up -36, SR-BI HDL uptake 36, PvdQ acylase -16 and dFosB act 32*.
For COc1ccccc1-c1cnc2c(c1)C(=O)N([C@H](C)CO)C[C@H](C)[C@H](CN(C)C)O2 the results were S100A4 inh HTS 12 and RAD54 branch 2.
Screening COc1ccc(C)cc1NC(=O)NNC(=O)c1ccoc1C returned S100A4 inh HTS 0, RAD54 branch 2, SR-BI uptake up 0, SR-BI HDL uptake 0, PvdQ acylase -3 and dFosB act 3.
CCOC(=O)c1cc2c(=Cc3ccc(N(C)C)cc3)c3ccccc3n2[n+]1C was read as S100A4 inh HTS -109, SR-BI uptake up -8, SR-BI HDL uptake 8, PvdQ acylase 8 and dFosB act 46*.
Screening CCN1C(=O)[C@H]2[C@@H](c3ccc(-c4ccc5c(c4)OCO5)c(OC)c3)N[C@@](C)(C(=O)OC)[C@H]2C1=O returned S100A4 inh HTS 99*, RAD54 branch 3, SR-BI uptake up -9, SR-BI HDL uptake 9, PvdQ acylase -1 and dFosB act -9.
CN(C)CC(=O)N1CC2(C1)[C@@H](c1ccccc1)[C@@H](CO)N2S(C)(=O)=O was read as S100A4 inh HTS 91*.
Screening Cc1ccc(S(=O)(=O)/N=C(\N)Nc2nc(C)c3ccc(C)cc3n2)cc1 returned SR-BI uptake up 3, SR-BI HDL uptake -3, PvdQ acylase -6 and dFosB act 1.
Screening Cc1ccccc1C(=O)N1CCN(c2ccc(NC(=O)c3ccccc3[N+](=O)[O-])cc2)CC1 returned S100A4 inh HTS -6, SR-BI uptake up -78, SR-BI HDL uptake 78*, PvdQ acylase 1 and dFosB act 1.
`Cc1cccc(OCc2nnc(SCC(=O)N3CCCC3)o2)c1` gave S100A4 inh HTS -12, RAD54 branch 3, SR-BI uptake up 17, SR-BI HDL uptake -17, PvdQ acylase 9 and dFosB act 0.
`O=C1CCCn2cc(nn2)COC[C@@H](Cc2ccccc2)N1` gave S100A4 inh HTS 117*.
`COc1cc(CN2CCc3ccc(NC(=O)CCc4ccccc4OC)cc3C2)ccc1O` gave S100A4 inh HTS -1, RAD54 branch -22, SR-BI uptake up -70, SR-BI HDL uptake 70*, PvdQ acylase -5 and dFosB act -8.
For O=C(C1CCCC1)N1CC[C@H]2[C@H](CO)Nc3ccc(Br)cc3[C@H]21 the results were S100A4 inh HTS -27.
NS(=O)(=O)c1ccc(NC(=S)Nc2ccc(S(=O)(=O)N3CCCC3)cc2)cc1 was read as S100A4 inh HTS -4, SR-BI uptake up -7, SR-BI HDL uptake 7, PvdQ acylase 2 and dFosB act -6.
Screening CN1c2ccc(Br)cc2[C@H]2[C@H](CCN2C(=O)C2CCC2)[C@@H]1CO returned S100A4 inh HTS 4.

Bioassay records (PubChem)
